Values after ≈ are worked out from the molar mass of the structure shown.
Tests used:
Mus musculus [1] = assay: Tested for its ability to inhibit the incorporation of [5-3H]-mevalonolactone into cholesterol by in vivo mouse assay by peroral administration at a dose of 40 mg/kg; format: functional; conditions: route oral
Outline: (§1)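 Female Swiss Webster mice (~25 g), six per group, dosed po by gavage with inhibitor suspended in 5% emulphor. 30 min later, 0.5 μCi/mouse [5-3H]mevalonolactone in saline given sc. Livers removed 30 min after that and saponified in KOH/EtOH overnight at 55 °C, then petroleum-ether extracted. Nonsaponifiable dpm counted. Compounds first tested at a single dose (typically 12 or 24 mg/kg).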

Squalene synthase [2] = target: T1, Squalene synthase (Rattus norvegicus, UniProt Q02769); assay: Tested for inhibition against squalene synthase enzyme in rat liver
T1 sequence (Q02769 whole entry): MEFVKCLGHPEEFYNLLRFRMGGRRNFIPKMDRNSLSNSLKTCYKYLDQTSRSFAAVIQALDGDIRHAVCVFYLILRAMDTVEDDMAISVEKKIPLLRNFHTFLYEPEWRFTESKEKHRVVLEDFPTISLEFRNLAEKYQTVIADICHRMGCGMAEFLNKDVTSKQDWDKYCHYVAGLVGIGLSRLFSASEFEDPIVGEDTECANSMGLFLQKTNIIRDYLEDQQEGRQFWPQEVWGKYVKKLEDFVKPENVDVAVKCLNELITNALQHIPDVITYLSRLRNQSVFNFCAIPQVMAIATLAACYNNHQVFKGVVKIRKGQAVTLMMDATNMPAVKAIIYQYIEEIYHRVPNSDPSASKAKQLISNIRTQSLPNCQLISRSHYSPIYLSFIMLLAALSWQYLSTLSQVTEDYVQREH

[3] = target: T2, Squalene synthase (Rattus norvegicus) (UniProt Q02769); assay: concentration required to inhibit rat liver squalene synthase enzyme relative to control (L-694,599)
T2 sequence (whole entry): T1 sequence (Q02769 whole entry)
Outline: (§2)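 Enzyme from rat liver. […] Inhibitors added in DMSO (0.3% final) as 3-fold serial dilutions, usually up to 30 ng/mL (about 40 nM). IC50 read from % inhibition vs log concentration.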

HepG2 [4] = assay: Concentration required to inhibit cholesterol synthesis in Hep G2 cells; format: functional, cell-based; conditions: Homo sapiens
Outline: (§3)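 Hep G2 cells held 2 days in lipoprotein-depleted FBS to stimulate sterol synthesis, then given inhibitor in serum-free medium for 2 h. 15 μCi [5-3H]mevalonate (0.2 mCi/mmol) added for 1 h. Cells washed and saponified, and radioactivity counted by scintillation.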

HepG2 [5] = assay: Concentration required to inhibit cholesterol synthesis in Hep G2 cells relative to control (IC50 of L-694,599); format: functional, Homo sapiens; outline: as §3
Mus musculus [6] = assay: Tested for its ability to inhibit the incorporation of [5-3H]-mevalonolactone into cholesterol by in vivo mouse assay by peroral administration at a dose of 12 mg/kg; format: functional; conditions: route oral; outline: as §1
[7] = target: T2, Squalene synthase (Rattus norvegicus); assay: Concentration required to inhibit rat liver squalene synthase enzyme relative to control (L-694,599); outline: as §2
[8] = target: T3, Squalene synthase (Mus musculus) (UniProt P53798); assay: Tested for the effective dose required for the incorporation of [5-3H]-mevalonolactone into cholesterol by in vivo mouse assay by peroral administration; format: functional, organism-based; outline: as §1
T3 sequence (whole entry): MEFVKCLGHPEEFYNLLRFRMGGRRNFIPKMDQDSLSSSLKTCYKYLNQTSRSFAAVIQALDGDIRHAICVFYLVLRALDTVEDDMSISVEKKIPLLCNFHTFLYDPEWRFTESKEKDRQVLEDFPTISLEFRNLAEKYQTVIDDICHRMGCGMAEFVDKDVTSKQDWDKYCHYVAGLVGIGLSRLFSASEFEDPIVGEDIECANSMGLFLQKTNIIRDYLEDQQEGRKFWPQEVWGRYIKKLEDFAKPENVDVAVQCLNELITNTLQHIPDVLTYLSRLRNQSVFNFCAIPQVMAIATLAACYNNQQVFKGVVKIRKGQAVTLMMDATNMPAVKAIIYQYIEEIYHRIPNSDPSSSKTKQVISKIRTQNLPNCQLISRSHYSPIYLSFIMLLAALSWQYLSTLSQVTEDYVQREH

Squalene synthase [9] = target: T1, Squalene synthase; assay: Concentration required for inhibition of rat liver squalene synthase enzyme at 161 nM; Not active
Mus musculus [10] = assay: Ability to inhibit the incorporation of [5-3H]-mevalonolactone into cholesterol by in vivo mouse assay by peroral administration at a dose of 24 mg/kg; format: functional; conditions: route oral; outline: as §1
Aspergillus fumigatus = assay: Concentration required to inhibit growth of MF 4839 strain of Aspergillus fumigatus; format: functional
Outline: (§4)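 Broth microdilution against a panel of clinically relevant fungal strains. Read-out was the minimum fungicidal concentration in μg/mL.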

Candida parapsilosis = assay: Concentration required to inhibit growth of MY 1010 strain of Candida parapsilosis; format: functional; conditions: Lodderomyces parapsilosis; outline: as §4
Candida albicans [11] = assay: Concentration required to inhibit growth of MY 1055 strain of Candida albicans; format: functional; outline: as §4
Candida albicans [12] = assay: Concentration required to inhibit growth of MY 1750 strain of Candida albicans; format: functional; outline: as §4
Candida tropicalis = assay: Concentration required to inhibit growth of MY 1012 strain of Candida tropicalis; format: functional; outline: as §4
Cryptococcus neoformans [13] = assay: Concentration required to inhibit growth of MY 1051 strain of Cryptococcus neoformans; format: functional; outline: as §4
Cryptococcus neoformans [14] = assay: Concentration required to inhibit growth of MY 2061 strain of Cryptococcus neoformans; format: functional; outline: as §4
Trichophyton benhamiae = assay: Concentration required to inhibit growth of MF 4864 strain of Trichophyton mentagrophytes; format: functional, Arthroderma benhamiae; outline: as §4
Squalene synthase [15] = target: T1, Squalene synthase; assay: Concentration required for inhibition of rat liver squalene synthase enzyme at 161 nM; NA = not active

Row | IC50 (Squalene synthase [2]) | IC50 (HepG2 [4]) | Relative activity [7] | SMILES | Relative activity (HepG2 [5]) | inhibition in vivo at 12 mg/kg (Mus musculus [6]) | inhibition in vivo at 24 mg/kg (Mus musculus [10]) | other results
1 | 0.16 nM |  |  | C=C(CCC12OC(C(=O)O)C(O)(C(=O)O)C(C(=O)O)(O1)[C@H](OCCCCCCCCOc1ccccc1)[C@H]2O)[C@@H](OC(C)=O)[C@H](C)Cc1ccccc1 (stereo partly specified) |  |  |  | inhibition in vivo at 40 mg/kg (Mus musculus [1]): 4%; Relative activity [3]: 0.81
2 | 0.79 nM | 14000 nM |  | C=C(CCC12OC(C(=O)O)C(O)(C(=O)O)C(C(=O)O)(O1)[C@H](OCCCCCCCCCCCCCCCC)[C@H]2O)[C@@H](OC(C)=O)[C@H](C)Cc1ccccc1 (stereo partly specified) | 0.49 |  |  | Relative activity [3]: 0.15
3 | > 3000 nM |  | 0 | CCCC(=O)O[C@@H]1[C@@H](O)C2(CCCCc3ccccc3)OC(C(=O)O)C(O)(C(=O)O)C1(C(=O)O)O2 (stereo partly specified) |  | 5% |  | 
4 |  |  |  | C=C(CCC12OC(C(=O)O)C(O)(C(=O)O)C(C(=O)O)(O1)[C@H](OC(=O)CCC(=O)O)[C@H]2O)[C@@H](OC(C)=O)[C@H](C)Cc1ccccc1 (stereo partly specified) |  | -20% |  | ED50 [8]: > 12 mg/kg; IC50 (Squalene synthase [9]): Not Active
5 | 0.13 nM | 2000 nM | 1.08 | C=C(CCC12OC(C(=O)O)C(O)(C(=O)O)C(C(=O)O)(O1)[C@H](OC(=O)CCCCCCCCCCOc1ccccc1)[C@H]2O)[C@@H](OC(C)=O)[C@H](C)Cc1ccccc1 (stereo partly specified) | 3.4 |  | 11% | 
6 |  | 3600 nM |  | C=C(CCC12OC(C(=O)O)C(O)(C(=O)O)C(C(=O)O)(O1)[C@H](OC(=O)NCCCCCCCCCC)[C@H]2O)[C@@H](OC(C)=O)[C@H](C)Cc1ccccc1 (stereo partly specified) |  |  | 4% | MFC (Aspergillus fumigatus): 32 µg/mL (≈ 44.3 µM); MFC (Candida parapsilosis): 8 µg/mL (≈ 11.1 µM); MFC (Candida albicans [11]): 8 µg/mL (≈ 11.1 µM); MFC (Candida albicans [12]): 4 µg/mL (≈ 5.54 µM); MFC (Candida tropicalis): 16 µg/mL (≈ 22.2 µM); MFC (Cryptococcus neoformans [13]): 4 µg/mL (≈ 5.54 µM); MFC (Cryptococcus neoformans [14]): 0.5 µg/mL (≈ 0.693 µM); MFC (Trichophyton benhamiae): 2 µg/mL (≈ 2.77 µM)
7 | 0.17 nM | 8800 nM | 1.29 | C=C(CCC12OC(C(=O)O)C(O)(C(=O)O)C(C(=O)O)(O1)[C@H](OC(=O)NCCCCCCCCCCCC)[C@H]2O)[C@@H](OC(C)=O)[C@H](C)Cc1ccccc1 (stereo partly specified) | 1.02 |  | 0% | 
8 | 0.07 nM | 1300 nM |  | C=C(CCC12OC(C(=O)O)C(O)(C(=O)O)C(C(=O)O)(O1)[C@H](OC(=O)NCCCCCCCCCCCOc1ccccc1)[C@H]2O)[C@@H](OC(C)=O)[C@H](C)Cc1ccccc1 (stereo partly specified) | 0.64 |  | 56% | Relative activity [3]: 1.71
9 |  |  |  | C=C(CCC12OC(C(=O)O)C(O)(C(=O)O)C(C(=O)O)(O1)[C@H](OC(=O)CCCN)[C@H]2O)[C@@H](OC(C)=O)[C@H](C)Cc1ccccc1 (stereo partly specified) |  | 0% |  | ED50 [8]: > 12 mg/kg; IC50 (Squalene synthase [9]): Not Active
10 | 110 nM |  | 0.0026 | CCCC(=O)O[C@@H]1[C@@H](O)C2(CCCC[C@H](C)Cc3ccccc3)OC(C(=O)O)C(O)(C(=O)O)C1(C(=O)O)O2 (stereo partly specified) |  | -3% |  | 
11 |  |  |  | C=C(CCC12OC(C(=O)O)C(OCCC)(C(=O)O)C(C(=O)O)(O1)[C@H](O)[C@H]2O)[C@@H](OC(C)=O)[C@H](C)Cc1ccccc1 (stereo partly specified) |  |  |  | IC50 (Squalene synthase [9]): Not Active
12 |  |  |  | C=C(CCC12OC(C(=O)O)C(OCCCCCCCCCCCCCC)(C(=O)O)C(C(=O)O)(O1)[C@H](OCCCCCCCCCCCCCC)[C@H]2O)[C@@H](OC(C)=O)[C@H](C)Cc1ccccc1 (stereo partly specified) |  |  |  | IC50 (Squalene synthase [15]): Not Active

Reference: ChEMBL document CHEMBL1127414 (J Med Chem, 1994)
